Data on 14 compounds can be found in PubChem BioAssay.

A short description of assay [1]: Her2 expression decrease, cell viability multiplex – SKBR3 breast tumor cells, AlphaScreen, ATP viability, primary screen (AID 461;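 active means Her2 level under about 52% in both replicate screens, with viability over 70% of control, limit read from the data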;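 on Her2 level: lower value means less Her2 protein in the cells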;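 on viability: percent of carrier control wells set as 100% viability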). Conditions: SKBR3 Her2 protein level, 18-24 h, measured here: SKBR3 viability, ATP luminescence, at 10 µM.
Assay [2] addresses Receptor tyrosine-protein kinase erbB-2 (Homo sapiens) (UniProt P04626). The description is as above. Conditions: 18-24 h, at 10 µM, stronger effect = lower value.
A short description of assay [3]: reduced viability of SK-BR-3 breast cancer cells – cell-based, 24 h, human, pilot screen (AID 572).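 Further: compound exposure lasted between 18 and 24 h rather than exactly 24 h; 100% = carrier-treated control wells.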 Conditions: SK-BR-3 viability, CellTiter-Glo luminescence, at 10 µM, stronger effect = lower value. On the technique in general: Cellular ATP, detected with luciferase, serves as a proxy for viable cell number.
Assay [4] in a line: HUVEC growth inhibition – cell-based, human, primary screen (AID 575;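 active means viability at or below 30% in both replicate assays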;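 further: 100% = median of untreated cell wells with 0.1% DMSO on each plate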). Conditions: HUVEC proliferation, CellTiter-Glo luminescence, 72 h; at 10 µM; stronger effect = lower value. The gist of the method: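 Test system: primary human umbilical vein endothelial cells. Quantity: 1250 cells/well. Compound: single 10 µM dose, 0.1% DMSO, from 5x medium stock. Timing: 72 h treatment at 37 °C. Detection: ATP-based CellTiter-Glo luminescent read. Benchmarks: vehicle and MePR control wells. Format: 384-well plates coated with collagen.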

Assay [5] in a line: H69AR cell proliferation blockers – human, duplicate replicates, primary screen (AID 580;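 active means viability at or under a set limit in both replicates, limit being median viability minus 3 SD, cut at about 48% in these data, passing the limit was not always enough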;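 further: 100% = mean luminescence of untreated wells and 0% = no signal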). Conditions: H69AR lung tumor cells viability, ATP luminescence, 72 h; at 10 µM; stronger effect = lower value.
Assay [6] in a line: MRP1 drug-resistance reversers in H69AR cells – cell-based, doxorubicin co-treatment, pilot screen (AID 601;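 active means viability loss from added drug above about 55%, and viability with drug at most 40%, in both replicates, limit read from the data, passing the limit was not always enough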). The conditions noted are these: CellTiter-Glo, 72 h, at 10 µM; for differential viability (reversal): stronger effect = higher value.
A short description of assay [7]: yeast transport mutant growth inhibition pilot in 384-well plates, post-Golgi transport modulator project (AID 636; in the data active means inhibition above about 31%). Conditions: absorbance 615 nm, about 18 h, stronger effect = higher value.
A short description of assay [8]: growth suppression of yeast trafficking mutant, preliminary HTS, modulators of trafficking downstream of Golgi apparatus project, 1536-format plate, OD 615 nm (AID 637; in the data active means inhibition above about 30%). The conditions noted are these: yeast transport mutant growth, absorbance 615 nm, 18 h; stronger effect = higher value.
Where [9] appears, read: H69AR cells + 2 uM doxorubicin, measured here: viability with 2 uM doxorubicin, stronger effect = lower value.
Setting [10] is: H69AR cells, compound alone cytotoxicity.

Active and inactive are the calls of the source.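 How the source made its calls, unless noted: active means viability at or below 10% of carrier control in both of two separate runs; inconclusive means viability at or below 10% in only one of the two runs; inactive means the rest.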

Sequence of Receptor tyrosine-protein kinase erbB-2 (Homo sapiens) (P04626 whole entry, looked up): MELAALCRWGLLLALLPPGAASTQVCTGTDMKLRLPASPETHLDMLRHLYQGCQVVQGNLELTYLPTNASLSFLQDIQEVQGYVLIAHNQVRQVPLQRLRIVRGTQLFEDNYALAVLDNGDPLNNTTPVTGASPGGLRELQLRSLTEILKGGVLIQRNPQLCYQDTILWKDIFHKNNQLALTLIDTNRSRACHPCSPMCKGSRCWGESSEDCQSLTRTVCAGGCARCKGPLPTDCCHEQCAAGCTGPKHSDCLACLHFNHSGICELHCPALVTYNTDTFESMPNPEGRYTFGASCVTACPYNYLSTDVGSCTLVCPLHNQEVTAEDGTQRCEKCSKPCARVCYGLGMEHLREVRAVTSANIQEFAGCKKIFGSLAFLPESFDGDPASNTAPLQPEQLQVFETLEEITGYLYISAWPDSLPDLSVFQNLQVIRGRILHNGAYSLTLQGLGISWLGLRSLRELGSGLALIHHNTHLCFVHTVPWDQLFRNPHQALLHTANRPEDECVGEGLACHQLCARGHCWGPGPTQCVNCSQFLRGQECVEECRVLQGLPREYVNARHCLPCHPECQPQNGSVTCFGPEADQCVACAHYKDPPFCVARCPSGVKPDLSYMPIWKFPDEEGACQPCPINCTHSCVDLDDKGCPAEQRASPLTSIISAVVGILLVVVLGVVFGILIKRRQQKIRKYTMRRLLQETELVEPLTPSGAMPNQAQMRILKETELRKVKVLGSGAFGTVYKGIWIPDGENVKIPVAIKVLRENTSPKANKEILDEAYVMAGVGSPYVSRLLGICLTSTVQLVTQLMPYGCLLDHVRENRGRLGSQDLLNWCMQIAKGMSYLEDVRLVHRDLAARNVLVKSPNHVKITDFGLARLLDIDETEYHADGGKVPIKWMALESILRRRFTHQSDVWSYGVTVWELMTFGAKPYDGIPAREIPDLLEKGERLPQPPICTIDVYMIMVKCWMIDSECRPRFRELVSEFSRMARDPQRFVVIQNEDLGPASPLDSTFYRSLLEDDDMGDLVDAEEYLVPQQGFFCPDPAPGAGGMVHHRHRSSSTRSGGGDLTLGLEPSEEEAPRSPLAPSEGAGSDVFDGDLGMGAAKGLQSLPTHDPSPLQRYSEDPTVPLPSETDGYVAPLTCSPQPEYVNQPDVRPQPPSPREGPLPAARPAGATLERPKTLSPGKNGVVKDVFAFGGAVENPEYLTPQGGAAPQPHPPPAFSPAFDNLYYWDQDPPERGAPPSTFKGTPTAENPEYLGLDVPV

As a reminder, the viability is a read-out of living cells in per cent, often relative to untreated cells. A word on the inhibition: it is the change of the read-out against control, counted positive when it falls. In the case of `Cc1cc(OC(=O)N2CCOCC2)cc(C)c1Cl`, the viability in assay [1] was 93.5%; in assay [3] it was 93.5% (inactive); in assay [4], 88.7% (inactive); in assay [5] it was 105% (inactive); in assay [6] (setting [9]), 84.9%; in assay [6] (setting [10]) it was 105%. In addition, the Her2 level in assay [2] was 94.5% (inactive). Also, the differential viability (reversal) in assay [6] (H69AR cells + 2 uM doxorubicin) is 19.9% (inactive). The figures for the inhibition in assay [7] and in assay [8] were -3.55% (inactive) and -6.35% (inactive), respectively.

As for `Cn1c(=O)c2c3c(sc2n2c(SCc4ccccc4)nnc12)CCCC3`, the viability is 77% in assay [1]; 77% (inactive) in assay [3]; 88.8% (inactive) in assay [4]; 87.5% (inactive) in assay [5]; 78.4% in assay [6] (setting [9]); 87.5% in assay [6] (setting [10]). Besides, the Her2 level in assay [2] was 91.5% (inactive). Further, the differential viability (reversal) in assay [6] (H69AR cells + 2 uM doxorubicin) is 9.04% (inactive). Moreover, the results for the inhibition in assay [7] and in assay [8] were -2.93% (inactive) and -1.75% (inactive), respectively.

As to `O=C(NCc1ccccn1)Nc1ccc2c(c1)OCO2`, the viability in assay [1] is 100%; in assay [3], 100% (inactive); in assay [4] it was 78.7% (inactive); in assay [5] it was 92.4% (inactive); in assay [6] (setting [9]), 87.4%; in assay [6] (setting [10]), 92.4%. Further, the Her2 level in assay [2] was 102% (inactive). Further, the differential viability (reversal) in assay [6] (H69AR cells + 2 uM doxorubicin) was 4.97% (inactive). The inhibition in assay [7] is -2.37% (inactive); in assay [8], -0.95% (inactive).

In the case of `Cc1cc(SCC(N)=O)nc(SCC(=O)c2ccccc2)n1`, the viability in assay [1] was 92.5%; in assay [3] it was 92.5% (inactive); in assay [4], 106% (inactive); in assay [5] it was 99.8% (inactive); in assay [6] (setting [9]), 89.7%; in assay [6] (setting [10]) it was 99.8%. Further, the Her2 level in assay [2] is 89% (inactive). The differential viability (reversal) in assay [6] (H69AR cells + 2 uM doxorubicin) is 10.1% (inactive). Further, the inhibition in assay [7] was -0.53% (inactive); in assay [8] it was -5.08% (inactive).

In the case of `CC(C)(C)NC(=O)C(c1ccco1)N(C(=O)Cn1nnc(-c2ccc(F)cc2)n1)c1ccccc1F` (stereo not given), the viability was 99% in assay [1]; 99% (inactive) in assay [3]; 96% (inactive) in assay [4]; 99.3% (inactive) in assay [5]; 110% in assay [6] (setting [9]); 99.3% in assay [6] (setting [10]). Also, the Her2 level in assay [2] is 84% (inactive). In addition, the differential viability (reversal) in assay [6] (H69AR cells + 2 uM doxorubicin) is -11% (inactive). The inhibition in assay [7] was -5.54% (inactive); in assay [8], 21.8% (inactive).

Consider `S=c1[nH]nc(-c2ccco2)n1-c1cccc2ccccc12`, for which the viability in assay [1] is 102%; in assay [3], 102% (inactive); in assay [4] it was 78.5% (inactive); in assay [5] it was 96.9% (inactive); in assay [6] (setting [9]), 93.2%; in assay [6] (setting [10]), 96.9%. Besides, in assay [2], the Her2 level is 98.5% (inactive). In assay [6] (H69AR cells + 2 uM doxorubicin), the differential viability (reversal) is 3.69% (inactive). The inhibition in assay [7] was -0.54% (inactive); in assay [8], 14.6% (inactive).

Regarding `O=C(NC1CCS(=O)(=O)C1)N1CCCCC1` (stereo not given), the viability in assay [1] was 102%; in assay [3], 102% (inactive); in assay [4], 103% (inactive); in assay [5], 89.6% (inactive); in assay [6] (setting [9]), 88.3%; in assay [6] (setting [10]) it was 89.6%. In addition, in assay [2], the Her2 level was 79.5% (inactive). The differential viability (reversal) in assay [6] (H69AR cells + 2 uM doxorubicin) is 1.27% (inactive). For the same compound, the inhibition was -5.92% (inactive) in assay [7] and -2% (inactive) in assay [8].

For the compound `COC(=O)c1sc(S(=O)(=O)Nc2ccc3cn[nH]c3c2)c(C(=O)OC)c1C`, the viability was 97% in assay [1]; 97% (inactive) in assay [3]; 77.6% (inactive) in assay [4]; 78.2% (inactive) in assay [5]; 90.6% in assay [6] (setting [9]); 78.2% in assay [6] (setting [10]). Besides, in assay [2], the Her2 level was 93.5% (inactive). The differential viability (reversal) in assay [6] (H69AR cells + 2 uM doxorubicin) is -12.4% (inactive). Also, the inhibition is -2.5% (inactive) in assay [7] and -6.55% (inactive) in assay [8].

In the case of `COc1ccc(S(=O)(=O)N2CCCC2C(=O)Nc2ccc(C)cc2)cc1` (stereo not given), the viability in assay [1] is 88%; in assay [3], 88% (inactive); in assay [4], 92.2% (inactive); in assay [5], 89.2% (inactive); in assay [6] (setting [9]), 98%; in assay [6] (setting [10]), 89.2%. Moreover, in assay [2], the Her2 level was 105% (inactive). For the same compound, in assay [6] (H69AR cells + 2 uM doxorubicin), the differential viability (reversal) is -8.78% (inactive). Also, the inhibition in assay [7] was -4.86% (inactive); in assay [8] it was -4.1% (inactive).

In the case of `Cc1cc(NC(=O)COc2cccc(Oc3ccccc3)c2)no1`, the viability in assay [1] is 75.5%; in assay [3] it was 75.5% (inactive); in assay [4], 50.9% (inactive); in assay [5], 22.4% (active); in assay [6] (setting [9]), 60.6%; in assay [6] (setting [10]) it was 22.4%. Moreover, the Her2 level in assay [2] was 90% (inactive). The differential viability (reversal) in assay [6] (H69AR cells + 2 uM doxorubicin) was -38.2% (inactive). For the same compound, the inhibition is -0.38% (inactive) in assay [7] and 3.33% (inactive) in assay [8].

In the case of `O=c1oc2ccccc2n1CCn1c2ccccc2c2nc3ccccc3nc21`, the viability in assay [1] was 85%; in assay [3], 85% (inactive); in assay [4] it was 53.2% (inactive); in assay [5] it was 34.2% (active); in assay [6] (setting [9]) it was 37.8%; in assay [6] (setting [10]), 34.2%. The Her2 level in assay [2] is 96% (inactive). In assay [6] (H69AR cells + 2 uM doxorubicin), the differential viability (reversal) was -3.67% (inactive). For the same compound, the inhibition in assay [7] is -1.05% (inactive); in assay [8], -3.71% (inactive).

Turning to `Cc1ccc(/C(O)=C2\C(=O)C(=O)N(CCCN(C)C)C2c2ccccn2)cc1` (stereo not given), the viability in assay [1] is 101%; in assay [3] it was 101% (inactive); in assay [4], 118% (inactive); in assay [5], 104% (inactive); in assay [6] (setting [9]) it was 108%; in assay [6] (setting [10]), 104%. Also, the Her2 level in assay [2] was 93% (inactive). Also, the differential viability (reversal) in assay [6] (H69AR cells + 2 uM doxorubicin) was -4.14% (inactive). Besides, the figures for the inhibition in assay [7] and in assay [8] were -1.84% (inactive) and 4.43% (inactive), respectively.

In the case of `CCC(=O)N1C(=O)CCN(C(C)=O)c2ccccc21`, the viability was 86.5% in assay [1]; 86.5% (inactive) in assay [3]; 100% (inactive) in assay [4]; 103% (inactive) in assay [5]; 104% in assay [6] (setting [9]); 103% in assay [6] (setting [10]). Also, in assay [2], the Her2 level is 106% (inactive). The differential viability (reversal) in assay [6] (H69AR cells + 2 uM doxorubicin) was -1.28% (inactive). Also, the inhibition in assay [7] was -4.67% (inactive); in assay [8] it was 0.32% (inactive).

On to `CCOC(=O)C1CCN(Cc2c(O)ccc3ccccc23)CC1`, for which the viability in assay [1] was 126%; in assay [3], 126% (inactive); in assay [4], 83.6% (inactive); in assay [5], 98.2% (inactive); in assay [6] (setting [9]), 92.6%; in assay [6] (setting [10]), 98.2%. For the same compound, in assay [2], the Her2 level was 115% (inactive). Besides, the differential viability (reversal) in assay [6] (H69AR cells + 2 uM doxorubicin) is 5.58% (inactive). Further, the inhibition in assay [7] was -7.67% (inactive); in assay [8], 5.4% (inactive).
